The target of assay [1] is T1, Adenosine receptor A1 (Homo sapiens) (UniProt P30542).
T1 sequence (whole entry): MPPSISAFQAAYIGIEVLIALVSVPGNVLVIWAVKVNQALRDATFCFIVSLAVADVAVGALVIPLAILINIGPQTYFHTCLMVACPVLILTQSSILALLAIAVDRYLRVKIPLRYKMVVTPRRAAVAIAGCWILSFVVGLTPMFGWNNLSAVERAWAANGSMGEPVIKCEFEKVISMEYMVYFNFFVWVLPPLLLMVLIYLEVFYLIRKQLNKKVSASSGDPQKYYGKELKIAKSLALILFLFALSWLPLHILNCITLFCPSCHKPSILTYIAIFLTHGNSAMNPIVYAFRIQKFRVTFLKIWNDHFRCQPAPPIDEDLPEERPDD
Briefly: Displacement of [3H]DPCPX from human adenosine A1 receptor expressed in CHO cells at 10 uM. It counts as cell-based.

For assay [2], the target named is Adenosine receptor A2a (Rattus norvegicus) (UniProt P30543). Briefly: Displacement of [3H]CGS 21680 from Wistar rat adenosine A2A receptor at 10 uM. In general terms: Loss of bound radioactivity is the signal in a displacement assay; it reports binding, not function.
The target of another assay is T2, Adenosine receptor A1 (Rattus norvegicus, UniProt P25099).
T2 sequence (P25099 whole entry): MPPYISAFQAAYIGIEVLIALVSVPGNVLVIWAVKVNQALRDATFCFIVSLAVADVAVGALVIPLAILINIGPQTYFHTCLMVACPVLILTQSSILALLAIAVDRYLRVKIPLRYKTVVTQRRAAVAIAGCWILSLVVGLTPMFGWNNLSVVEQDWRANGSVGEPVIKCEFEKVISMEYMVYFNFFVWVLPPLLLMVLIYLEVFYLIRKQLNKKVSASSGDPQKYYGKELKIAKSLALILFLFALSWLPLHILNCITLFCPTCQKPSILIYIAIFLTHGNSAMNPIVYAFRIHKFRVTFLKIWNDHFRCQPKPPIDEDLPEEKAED
Briefly: Displacement of [3H]DPCPX from Wistar rat adenosine A1 receptor. Summed up: (§1)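 Male Wistar rat cortex membranes (40-50 µg protein) incubated 180 min at 25 °C with 0.2-0.5 nM [3H]DPCPX. Buffer: 50 mM Tris/HCl, 2 mM MgCl2, pH 7.7. Run in triplicate. Nonspecific binding defined with 20 µM R-PIA. GF/C filtration; KD 0.51 nM.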

For assay [3], the target named is T3, Adenosine receptor A3 (Homo sapiens, UniProt P0DMS8).
T3 sequence (P0DMS8 whole entry): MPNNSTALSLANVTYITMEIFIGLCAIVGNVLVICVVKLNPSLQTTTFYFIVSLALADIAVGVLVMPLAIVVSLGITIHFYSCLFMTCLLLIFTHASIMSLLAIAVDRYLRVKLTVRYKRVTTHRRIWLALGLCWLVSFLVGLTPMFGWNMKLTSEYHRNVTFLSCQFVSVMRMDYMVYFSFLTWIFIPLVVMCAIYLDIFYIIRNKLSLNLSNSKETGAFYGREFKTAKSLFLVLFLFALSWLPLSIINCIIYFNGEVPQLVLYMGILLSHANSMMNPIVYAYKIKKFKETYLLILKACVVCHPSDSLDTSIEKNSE
The experiment in a line: Antagonist activity at human adenosine A3 receptor expressed in CHO cells assessed as inhibition of NECA-induced cAMP accumulation. It counts as functional, cell-based. Summed up:
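CHO cells stably expressing hA3 were plated and used after 48 h. They were preincubated 15 min at 37 °C with Ro 20-1724 (20 µM) and adenosine deaminase (1 U/mL). Compounds at several concentrations were then added with 100 nM NECA and 10 µM forskolin for 15 min at 37 °C. Lysis in 0.4 N HCl. cAMP was measured by competitive binding against [3H]cAMP (2 nM) with adrenal binding protein, 150 min at 4 °C. EC50 from sigmoid nonlinear regression.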
A general note: cAMP levels reflect the balance of adenylyl cyclase and phosphodiesterase activity.

Assay [4] has as its target T4, Adenosine receptor A3 (Rattus norvegicus) (UniProt P28647).
T4 sequence (whole entry): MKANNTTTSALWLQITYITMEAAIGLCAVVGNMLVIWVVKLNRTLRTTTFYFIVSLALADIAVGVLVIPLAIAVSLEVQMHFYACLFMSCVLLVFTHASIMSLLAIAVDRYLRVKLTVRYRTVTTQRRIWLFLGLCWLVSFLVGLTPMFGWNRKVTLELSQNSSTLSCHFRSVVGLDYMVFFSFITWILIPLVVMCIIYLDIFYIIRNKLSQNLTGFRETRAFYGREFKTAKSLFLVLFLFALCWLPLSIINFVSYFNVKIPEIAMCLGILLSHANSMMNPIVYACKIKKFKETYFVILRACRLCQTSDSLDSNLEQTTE
Briefly: Displacement of [3H](R)-PIA from Wistar rat adenosine A3 receptor at 1 uM. Summed up: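 Rat testis membranes (0.1-0.2 mg protein) incubated with 4 nM [3H]-(R)-PIA and 150 nM DPCPX to block A1 sites. Buffer: 50 mM Tris/HCl pH 7.4, 1 mM EDTA, 10 mM MgCl2. Nonspecific binding defined with 15 µM (R)-PIA. Separation by filtration and scintillation counting. Result is % displacement at 1 µM.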

The target of assay [5] is T3, Adenosine receptor A3. Briefly: Displacement of [125I]AB-MECA from human adenosine A3 receptor expressed in CHO cells. The class given is cell-based. Summed up:
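Five displacer concentrations, each in triplicate. IC50 by nonlinear regression, converted to Ki with Cheng-Prusoff. Means ± SEM of four separate assays.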

In assay [6] the target is T4, Adenosine receptor A3 (Rattus norvegicus). The experiment in a line: Antagonist activity at adenosine A3 receptor in Wistar rat hippocampal slices by prevention of glucose deprivation-induced synaptic impairment assessed as synaptic recovery at 100 nM. The class given is functional, tissue-based. Set-up: scale not given: the % may be the effect or the level left. To be noted: Hippocampus. Summed up: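 Male Wistar rat hippocampal slices (400 µm) superfused with oxygenated aCSF at 30-32 °C and 2 mL/min. CA1 fepsps were evoked from stratum radiatum. OGD was 7 min of glucose-free aCSF gassed with 95% N2-5% CO2. Antagonist (100 nM) was given from 10 min before until 5 min after OGD. Readout: fepsp amplitude at 15 min reperfusion as % of the 5-min pre-OGD baseline; n=5, one-way ANOVA with Newman-Keuls.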

In a further assay the target is Adenosine receptor A2a (Homo sapiens, UniProt P29274). The experiment in a line: Displacement of [3H]NECA from human adenosine A2A receptor expressed in CHO cells at 10 uM. It counts as cell-based.
The target in assay [7] is T5, Adenosine receptor A1 (Rattus norvegicus) (UniProt P25099).
T5 sequence (whole entry): T2 sequence (P25099 whole entry)
Briefly: Displacement of [3H]DPCPX from Wistar rat adenosine A1 receptor at 10 uM. Summed up:
as §1

Adenosine receptor A2a, sequence (P29274 whole entry): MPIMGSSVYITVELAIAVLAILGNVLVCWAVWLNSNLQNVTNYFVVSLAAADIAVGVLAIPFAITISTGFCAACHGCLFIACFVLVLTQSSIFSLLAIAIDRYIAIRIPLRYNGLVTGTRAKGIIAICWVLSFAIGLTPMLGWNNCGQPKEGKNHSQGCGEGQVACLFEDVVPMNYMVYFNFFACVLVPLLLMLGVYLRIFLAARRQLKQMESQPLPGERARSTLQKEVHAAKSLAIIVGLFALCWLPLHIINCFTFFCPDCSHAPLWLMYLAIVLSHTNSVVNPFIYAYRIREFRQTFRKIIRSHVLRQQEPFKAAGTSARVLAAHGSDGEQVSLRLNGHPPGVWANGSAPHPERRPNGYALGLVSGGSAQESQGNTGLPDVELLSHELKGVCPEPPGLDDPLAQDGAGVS
Adenosine receptor A2a (Rattus norvegicus), sequence (P30543 whole entry): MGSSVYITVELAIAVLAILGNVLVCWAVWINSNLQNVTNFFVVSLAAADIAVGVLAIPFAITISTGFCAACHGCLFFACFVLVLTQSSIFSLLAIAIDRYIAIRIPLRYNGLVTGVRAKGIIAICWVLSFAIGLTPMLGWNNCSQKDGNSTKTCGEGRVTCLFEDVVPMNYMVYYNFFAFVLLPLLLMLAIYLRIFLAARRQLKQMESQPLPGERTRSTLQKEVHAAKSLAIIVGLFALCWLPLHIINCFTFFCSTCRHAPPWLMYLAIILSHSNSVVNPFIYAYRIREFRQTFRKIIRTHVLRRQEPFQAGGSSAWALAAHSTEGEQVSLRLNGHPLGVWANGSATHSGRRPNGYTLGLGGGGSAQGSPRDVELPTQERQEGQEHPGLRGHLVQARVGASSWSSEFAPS

In the case of `O=C(Nc1nc2ccccc2c2cn(-c3ccccc3)nc12)C(c1ccccc1)c1ccccc1`, the Activity in assay [1] is 0%; in [2], 26%; in assay [4], 30%; in [6] it was 47%; at Adenosine receptor A2a, 21%. Also, the Ki came to 1490 nM on Adenosine receptor A1 and 8.9 nM on Adenosine receptor A3 [5]. For the same molecule, on Adenosine receptor A3 [3], the EC50 amounted to 3.8 nM.
As to `COc1ccc(-n2cc3c(n2)c(N(C(=O)c2ccccc2)C(=O)c2ccccc2)nc2ccccc23)cc1`, the Activity in assay [1] came to 25%; in assay [2], 2%; in assay [7] it was 11%; in assay [4] it was 28%; in assay [6], 84%; at Adenosine receptor A2a it was 7%. For the same molecule, the EC50 on Adenosine receptor A3 [3] was 11.2 nM. At Adenosine receptor A3 [5], this molecule had an inhibitory constant (Ki) of 17.2 nM.

A word on the Ki: it is the equilibrium dissociation constant of an inhibitor or competing ligand from its target. For orientation: EC50 means the midpoint of the concentration-response curve.

The record behind these values is ChEMBL document CHEMBL1148732, “New 2-arylpyrazolo[3,4-c]quinoline derivatives as potent and selective human A3 adenosine receptor antagonists. Synthesis, pharmacological evaluation, and ligand-receptor modeling studies” (J Med Chem, 2007).
